{"data": "Experimental data gathered from unrelated publications", "AKT2": "RAC-beta serine/threonine-protein kinase (AKT2, Homo sapiens, UniProt P31751)", "PDK1": "[Pyruvate dehydrogenase (acetyl-transferring)] kinase isozyme 1, mitochondrial (PDK1, Homo sapiens, UniProt Q15118)", "note": "Lines come from different studies, so protocols differ."}
{"Compound": "C=CC(=O)N1CCC(COCC(=O)N2CCN(c3nc(-c4cnc(N)nc4C(F)F)nc(N4CCOC[C@@H]4C)n3)CC2)CC1", "target": "AKT2", "effect on": "binding", "technique": "competition with immobilised ligand", "tested at": "1 µM", "quantity": "remaining binding", "value": "100%"}
{"Compound": "O=C(c1ccc(Oc2ccc3cc(Br)ccc3c2Cl)c([N+](=O)[O-])c1)C(Cl)Cl", "target": "PDK1", "effect on": "enzyme activity", "mode": "inhibitor", "technique": "ATP luminescence", "tested at": "10 µM", "quantity": "inhibition", "value": "41.8%"}
{"Compound": "Cc1ncsc1-c1ccc(CNC(=O)[C@@H]2C[C@@H](O)CN2C(=O)[C@@H](NC(=O)CCCCCCCCNC(=O)CN2CCN(C(=O)c3ccc(Nc4nc(C5CC5)cn5c(-c6cn[nH]c6)cnc45)c(F)c3)CC2)C(C)(C)C)cc1", "target": "Mitogen-activated protein kinase kinase kinase 19 (MAP3K19, Homo sapiens, UniProt Q56UN5)", "effect on": "cell-free assay", "technique": "competition with immobilised ligand", "tested at": "1 µM", "quantity": "inhibition", "value": "> 65%"}
{"Compound": "Cc1cc([C@@H](C)Nc2ccccc2C(=O)O)c2nc(N3CCC(F)(F)CC3)c(C#N)c(=O)n2c1", "target": "Casein kinase I isoform gamma-2 (CSNK1G2, Homo sapiens, UniProt P78368)", "effect on": "binding", "technique": "competition with immobilised ligand", "tested at": "1 µM", "quantity": "remaining binding", "value": "100%"}
{"Compound": "O=C(c1ccc(Oc2ccc3c(c2)OCO3)c([N+](=O)[O-])c1)C(Cl)Cl", "target": "PDK1", "effect on": "enzyme activity", "mode": "inhibitor", "technique": "ATP luminescence", "tested at": "10 µM", "quantity": "inhibition", "value": "20.3%"}
{"Compound": "COc1cc(-c2cncc3c2CN(C)Cc2cc(N4CCNCC4)ccc2-3)cc(OC)c1OC", "target": "AKT2", "effect on": "enzyme activity", "mode": "inhibitor", "tested at": "1 µM", "quantity": "remaining activity", "value": "132%"}
{"Compound": "CNc1ncc2c(/C=C/C(=O)N3CCC(OC)CC3)nn(Cc3cccc(C(F)(F)F)c3)c2n1", "target": "Vascular endothelial growth factor receptor 1 (FLT1, Homo sapiens, UniProt P17948)", "effect on": "enzyme activity", "mode": "inhibitor", "technique": "radiometric", "tested at": "1 µM", "quantity": "remaining activity", "value": "95%"}
{"Compound": "Cc1cc(NC(=O)c2cccc(NC(=O)/C=C/CN(C)C)c2)ccc1Nc1nccc(-c2cccnc2)n1", "target": "Mast/stem cell growth factor receptor Kit (KIT, Homo sapiens, UniProt P10721)", "effect on": "binding", "technique": "competition with immobilised ligand", "tested at": "1 µM", "quantity": "remaining binding", "value": "4.1%"}
{"Compound": "CC(=O)Nc1ccc(Oc2ccc(C(=O)C(Cl)Cl)cc2[N+](=O)[O-])cc1", "target": "PDK1", "effect on": "enzyme activity", "mode": "inhibitor", "technique": "ATP luminescence", "tested at": "10 µM", "quantity": "inhibition", "value": "22.7%"}
